Laboratory results taken from ChEMBL document CHEMBL1131107 (J Med Chem, 1998).

Legend:
[1] = target: T1, Protein farnesyltransferase (Rattus norvegicus, UniProt Q02293+Q04631); assay: Inhibition of Farnesyltransferase from rat brain
NIH3T3 [2] = assay: Inhibition of Ras processing in Hras-transformed NIH3T3 cells.
[3] = target: T1, Protein farnesyltransferase; assay: Inhibition of FTase in competitive manner with respect to FPP (farnesyl diphosphate) at 6.0 uM FPP and 0.36 uM Ras peptide.; assay type: protein-complex assay
Procedure, shortened: (§1)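 FTase IC50 (nM) measured at varied substrate levels to test competition: FPP 0.6 or 6.0 μM and Ras C-terminal peptide 0.36 or 3.6 μM. Competition with FPP was judged from the shift in IC50 as FPP and peptide concentrations changed.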

[4] = target: T1, Protein farnesyltransferase; assay: Inhibition of Farnesyltransferase in competitive manner with respect to FPP (farnesyl diphosphate) at 0.6 uM FPP and 0.36 uM Ras peptide; assay type: protein-complex assay; procedure, shortened: as §1
[5] = target: T1, Protein farnesyltransferase; assay: Inhibition of Farnesyltransferase in competitive manner with respect to FPP (farnesyl diphosphate) at 0.6 uM FPP and 3.6 uM Ras peptide.; assay type: protein-complex assay; procedure, shortened: as §1
NIH3T3 [6] = assay: Inhibition of Ras processing in Hras-transformed NIH3T3 cells at 15 uM
NIH3T3 (Mus musculus) = assay: Inhibition of Ras processing in Hras transformed NIH3T3 cells.

Row | SMILES | IC50 [1] [nM] | IC50 (NIH3T3 [2]) [nM] | further results
1 | CC(C(Cc1ccc(Cl)cc1)c1ccc(Cl)cc1)N(C)C(=O)CC(CC(=O)O)C(=O)O (centres undefined) | > 10000 |  | 
2 | C[C@@H]([C@H](C/C=C/c1nc2ccccc2o1)c1ccc2c(c1)OCO2)N(Cc1ccc2ccccc2c1)C(=O)[C@@H]1OC(C(=O)O)(C(=O)O)O[C@H]1C(=O)O | 3.9 | 1200 | 
3 | C[C@@H]([C@H](C/C=C/c1nc2ccccc2o1)c1ccc2c(c1)OCO2)N(Cc1ccc2ccccc2c1)C(=O)[C@@H]1OC(C(=O)O)(C(=O)O)O[C@@H]1C(=O)O | 5 | 4300 | IC50 [3]: 45 nM; IC50 [4]: 5.6 nM; IC50 [5]: 7.2 nM
4 | C[C@H]([C@@H](C/C=C/c1nc2ccccc2o1)c1ccc2c(c1)OCO2)N(Cc1ccc2ccccc2c1)C(=O)[C@@H]1OC(C(=O)O)(C(=O)O)O[C@@H]1C(=O)O | 6 | 8800 | 
5 | C[C@@H]([C@H](C/C=C/c1nc2ccccc2o1)c1ccc2c(c1)OCO2)N(Cc1ccc2ccccc2c1)C(=O)[C@H]1OC(C(=O)O)(C(=O)O)O[C@H]1C(=O)O | 3.9 | 10000 | 
6 | C[C@@H]([C@H](C/C=C/c1nc2ccccc2o1)c1ccc2c(c1)OCO2)N(Cc1ccc2ccccc2c1)C(=O)[C@H]1OC(C(=O)[O-])(C(=O)[O-])O[C@@H]1C(=O)[O-].[Na+].[Na+].[Na+] | 7.2 |  | Inhibition (NIH3T3 [6]): 42%

Second part, led by results:

Row | IC50 [1] [nM] | SMILES | IC50 (NIH3T3 [2]) [nM] | further results
7 | 28 | CC(C(C/C=C/c1nc2ccccc2o1)c1ccc(Cl)cc1)N(Cc1ccc2ccccc2c1)C(=O)CC(CC(=O)O)C(=O)O (centres undefined) |  | 
8 | 23 | CC(C(C/C=C/c1nc2ccccc2o1)c1ccc2c(c1)OCO2)N(Cc1ccc2ccccc2c1)C(=O)CC(CC(=O)O)C(=O)O (centres undefined) |  | 
9 | 51 | CC(C(C/C=C/c1ccc2ccccc2c1)c1ccc(Cl)cc1)N(Cc1ccc2ccccc2c1)C(=O)CC(CC(=O)O)C(=O)O (centres undefined) |  | 
10 | 8 | CC(C(C/C=C/c1nc2ccccc2o1)c1ccc2c(c1)OCO2)N(Cc1ccc2ccccc2c1)C(=O)C1OC(C(=O)O)(C(=O)O)O[C@H]1C(=O)O (single isomer, unassigned) |  | IC50 (NIH3T3 (Mus musculus)): 17000 nM
